STEP block: STEP (human) phosphatase inhibition; 360,000 compounds, 0.25% hits; inhibition, % at 20 µM; P54829; recombinant STEP, OMFP fluorogenic substrate, fluorescence;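 active = inhibition at 20 µM, scaled per plate between control wells, above about 37%, limit read from the data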
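System: STEP (striatal-enriched tyrosine phosphatase) enzyme, cell-free; medium: Bis-Tris pH 6.0 buffer with DTT, detergent; dosing: 20 µM, 1% DMSO; times: reaction 20 min, ambient temperature; detection: fluorescence, 480/540 nm; read-out basis: normalized % inhibition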
LMPTP inh: LMPTP (human) inhibition. recombinant LMPTP-A, OMFP fluorogenic substrate, fluorescence intensity. inhibition, % at 20 µM. P24666. 360,000 compounds, 0.22% hits;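 active = compounds that cut the enzyme signal by at least half of the control window in the single-dose screen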
Target sequence (P24666 whole entry, looked up): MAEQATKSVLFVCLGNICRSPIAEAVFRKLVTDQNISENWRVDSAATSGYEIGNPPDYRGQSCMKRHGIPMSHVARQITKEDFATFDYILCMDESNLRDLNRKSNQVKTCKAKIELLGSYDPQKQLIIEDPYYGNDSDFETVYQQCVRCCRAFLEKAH
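material = LMPTP-A | quantity = 0.625 nM enzyme | reagent = OMFP substrate, 400 µM final | buffer or medium = Bis-Tris pH 6.0, DTT, detergent | detection = endpoint fluorescence intensity from OMFP dephosphorylation | dosing = single 20 µM dose | read-out basis = % inhibition relative to no-enzyme and uninhibited control wells | control set = no-enzyme and uninhibited controls | timing = 50 min at room temperature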
NadD block: NadD (S. aureus) enzyme inhibition; purified NadD enzyme, colorimetric absorbance read-out; AID 602399; 360,000 compounds, 0.78% hits; inhibition, % at 20 µM; in the data active = inhibition above about 26%
Scp1 inh: blocks human Scp-1 phosphatase activity; Q9GZU7; inhibition, % at 20 µM; Recombinant Scp1, phosphopeptide, malachite green phosphate absorbance; 340,000 compounds, 0.88% hits; AID 493091;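 active = inhibition above about 50% at 20 µM, limit read from the data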
Target sequence (Q9GZU7 76-261 limits assumed): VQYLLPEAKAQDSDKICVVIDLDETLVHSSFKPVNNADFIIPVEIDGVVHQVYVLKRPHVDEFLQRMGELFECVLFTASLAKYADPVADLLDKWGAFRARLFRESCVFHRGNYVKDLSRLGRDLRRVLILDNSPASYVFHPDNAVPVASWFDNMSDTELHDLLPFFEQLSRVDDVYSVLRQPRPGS
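System: truncated SCP-1 phosphatase (76-261aa); medium: Tris acetate buffer pH 5.5 with MgCl2 and Tween-20; incubation: 45 min room-temperature reaction, 5 min colour, 30 min stabiliser; compound: single 20 µM dose, 1% DMSO; reagent: Phosphorylated 17-residue peptide substrate; read-out: % inhibition at 20 µM; technique: colorimetric free-phosphate detection, absorbance 630 nm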
SUMO1 PPI mod: modulators of human SUMO1-mediated protein-protein interactions; P63165; SUMO1 binding to a labelled peptide, TR-FRET, 1 h; inhibition, % at 20 µM; 360,000 compounds, 0.33% hits; in the data active = inhibition above about 37%
Target sequence (P63165 whole entry, looked up): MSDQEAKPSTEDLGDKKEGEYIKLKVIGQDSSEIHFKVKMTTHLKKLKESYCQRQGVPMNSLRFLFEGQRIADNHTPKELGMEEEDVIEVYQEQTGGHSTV
DNMT1 block: blocks human DNA methyltransferase DNMT1. AID 588458. DNMT1 molecular beacon, Hinp1I cleavage, fluorescence. P26358. 360,000 compounds, 0.83% hits. inhibition (reported as % activation of signal), % at 10 µM; in the data active = inhibition above about 50%
Scp1 confirm: Scp-1 (human) inhibition, single-dose confirmed; shares compounds with Scp1 inh; recombinant SCP-1 catalytic domain, phosphate release, malachite green absorbance; inhibition, % at 20 µM; 2,500 compounds, 61% hits
MG interference: colorimetric interference in Scp-1 counter-screen; AID 540313; 2,500 tested, under 10 active; apparent inhibition (interference), % at 20 µM; shares compounds with Scp1 inh; Colorimetric interference counterscreen, malachite green absorbance 630 nm;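 also: compounds added after enzyme reaction finished so only phosphate colour detection is probed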
Scp1 DSF: binds human Scp-1, shifting its melting temperature | shares compounds with Scp1 inh | Recombinant SCP1, Sypro Orange thermal shift Tm | thermal shift relative to vanadate control, % at 40 µM | 1,500 compounds, 25% hits;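 active = substances whose mean melting-temperature shift, as a percentage of the reference inhibitor's shift, reaches about 5.3%, limit read from the data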
Of the large screens only hits and unclear results are named; the others gave an inactive call (follow-up assays come after a bar, where shown). Only some compounds are listed: those with a hit (about 2.4% of all), similar ones and a draw of the others.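 The calls were made as follows, unless noted: active = inhibition of at least 30% at 20 µM; inactive = the rest.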

COc1cc(-c2nnc(SCC3(c4ccc(Br)cc4)OCCO3)o2)cc(OC)c1OC	none
CC1CCCN(CCCNC(=O)c2nn(C)c3c2CSc2ccccc2-3)C1 (centres undefined)	none
COc1ccc(NC(=O)CSc2sc3c(O)cc(=O)[nH]c3c2C#N)c(OC)c1	LMPTP inh 56, Scp1 inh 64 | Scp1 confirm 68 | MG interference inactive | Scp1 DSF 7.8
O=S(=O)(c1cccc2ccccc12)N1CCSC1	none
CC1CCN(CC(O)COC2CC(C)CC(C)(C)C2)CC1 (centres undefined)	none
CC1CN(C(=O)CSc2nc(-c3ccc(F)cc3)cs2)CC(C)O1 (centres undefined)	none
Cc1ccc2nc(/C(C#N)=C\c3ccc(N4CCCCC4)c([N+](=O)[O-])c3)[nH]c2c1	NadD block 39.2, Scp1 inh 108.5 | Scp1 confirm 77.0 | MG interference inactive | Scp1 DSF 11.9
Cn1c(C(C(=O)NCC2CCCO2)N(C(=O)Cn2nnc3ccccc32)C2CCCCC2)nc2ccccc21 (centres undefined)	Scp1 inh 68 | Scp1 confirm inactive | MG interference inactive
Cc1cc2c(=Cc3ccc(N(C)C)cc3)c3ccccc3n2[n+]1C	none
O=S1(=O)NC(CC2=CCCCC2)C2CCCCC2O1 (centres undefined)	Scp1 inh 50.1 | Scp1 confirm inactive | MG interference inactive
CC(NC(=O)COC(=O)CNC(=O)c1ccc(-c2ccccc2)cc1)c1ccccc1 (centres undefined)	none
COCCn1c(N)c(C(=O)NCC2CCCO2)c2nc3ccccc3nc21 (centres undefined)	none
Cc1cc(C(=O)COc2ccc3ccc(=O)oc3c2)c(C)n1Cc1cccs1	Scp1 inh 66 | Scp1 confirm 53 | MG interference inactive | Scp1 DSF inactive
CC1=C(C(=O)O)N2C(=O)C(NC(=O)c3ccccc3Cl)C2SC1 (centres undefined)	none
C=CCN1C(=O)C(=O)N(CC(=O)NCC(=O)Nc2ccc(F)c(F)c2F)C1=O	none | Scp1 confirm inactive | MG interference inactive
O=S1(=O)N=C(N2CCc3ccccc3C2)c2ccccc21	Scp1 inh 76 | Scp1 confirm inactive | MG interference inactive
CC(=O)Nc1ccc(SC[C@H](Cc2ccccc2)N2CCN(CCc3ccccc3)CCC2=O)cc1	none
COC(=O)/C=C/c1ccccc1S(=O)(=O)N(Cc1ccccc1)Cc1ccco1	Scp1 inh 72.7 | Scp1 confirm inactive | MG interference inactive
CCOC(=O)c1c(NC(=O)C2C3C=CC(C3)C2(C)C(=O)O)sc2c1CCCC2 (centres undefined)	Scp1 inh 53 | Scp1 confirm 56 | MG interference inactive | Scp1 DSF inactive
CC1CC2=C(C(=O)O1)C(C)Nc1ccccc1N2 (centres undefined)	none
O=C1C2CCCCN2C(=O)N1CCCCN1CCN(c2ccc(F)cc2)CC1 (centres undefined)	none
O=C(Nc1cccc([N+](=O)[O-])c1)c1cnccn1	Scp1 inh 58.4 | Scp1 confirm 56.2 | MG interference inactive | Scp1 DSF 6.4
Cc1cccc(NC(=O)CN2C(=O)N/C(=C\c3ccccc3OCc3ccc(C(=O)O)cc3)C2=O)c1	Scp1 inh 85.5 | Scp1 confirm 73.7 | MG interference inactive | Scp1 DSF inactive
Nc1ccc(-c2ccc(N)c([N+](=O)[O-])c2)cc1[N+](=O)[O-]	none
COc1ccc(-c2nonc2NC(=O)c2ccco2)cc1OC	Scp1 inh 58 | Scp1 confirm inactive | MG interference inactive
O=C(CCCOc1ccc(Cl)cc1Cl)N/N=C/c1cccc([N+](=O)[O-])c1	Scp1 inh 92.2 | Scp1 confirm 55.0 | MG interference inactive | Scp1 DSF inactive
N#CC1(NC(=O)COc2ccccc2[N+](=O)[O-])CCCCC1	Scp1 inh 52.1 | Scp1 confirm 73.0 | MG interference inactive | Scp1 DSF inactive
N=C1S/C(=C\c2ccco2)C(=O)N1c1ccc2c(c1)OCO2	Scp1 inh 78.9 | Scp1 confirm 46.1 | MG interference inactive | Scp1 DSF inactive
CCC(C)C1Nc2ccc(C(=O)NCCc3ccc(OC)c(OC)c3)cc2NC1=O (centres undefined)	none | Scp1 confirm inactive | MG interference inactive
CC(=O)c1cccc(NC(=O)C2CC(=O)N(CCc3ccccc3)C2)c1 (centres undefined)	none
O=C(CCc1nc2ccccc2c(=O)[nH]1)NNC(=O)c1cccc(Cl)c1	Scp1 inh 62 | Scp1 confirm inactive | MG interference inactive
CC(C)OCCCN(C)C1CCN(S(=O)(=O)c2ccc(-c3ccc(=O)[nH]n3)s2)CC1	Scp1 inh 51 | Scp1 confirm inactive | MG interference inactive
O=C1CCSc2cccc3cccc(c23)N1	none
O=C(CCCc1nc(-c2ccccc2)no1)NCc1cccnc1	Scp1 inh 70.3 | Scp1 confirm inactive | MG interference inactive
CCOc1ccc(C(=O)N2CCCCCC2)cc1	none
Cc1cc(=O)n(C)c2ccc(S(=O)(=O)N3CCOCC3)cc12	none
CCOC(=O)c1sc(NC(=O)CSc2nncs2)c(C(=O)OCC)c1C	Scp1 inh 52.3 | Scp1 confirm inactive | MG interference inactive
O=S(=O)(c1cccc2cnccc12)N1CCNCC1	Scp1 inh 60 | Scp1 confirm inactive | MG interference inactive
O=C1C(C=Nc2ccccc2O)=C(O)c2ccccc21	none
Cc1cccc(N2CC34C=CC(O3)C(C(=O)O)C4C2=O)c1 (centres undefined)	none
N#Cc1c(-c2ccccc2)nc(SCC(=O)Nc2ccc(OC(F)(F)Cl)cc2)[nH]c1=O	none

Bioassay records from PubChem BioAssay.
